Measured values taken from ChEMBL document CHEMBL4270576, “Discovery of a benzenesulfonamide-based dual inhibitor of microsomal prostaglandin E2 synthase-1 and 5-lipoxygenase that favorably modulates lipid mediator biosynthesis in inflammation” (Eur J Med Chem, 2018).
Active and inactive are the calls of the source. The calls are words filed in the database; no cut-off is given here.

Columns and labels:
Homo sapiens [1] = species on record: Homo sapiens; assay: Modulation of LO-mediated PD1 level in human M2 macrophages derived from IL4-polarized human monocyte derived macrophages at 3 uM preincubated for 15 mins followed by Escherichia coli (O6:K2:H1) challenge for 90 mins by LC-MS/MS analysis
Outline: (§1)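 Monocytes differentiated 6 days with M-CSF (20 ng/ml), then polarized 48 h with IL-4 20 ng/ml (M2). Cells (2 × 10^6) in PBS/1 mM CaCl2 pre-incubated 15 min at 37 °C with 3 µM compound or 0.1% DMSO, then challenged with E. coli O6:K2:H1 (1:50) for 90 min. Lipid mediators extracted by SPE with deuterated internal standards and quantified by UPLC-MS/MS as % of vehicle.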

Homo sapiens [2] = species on record: Homo sapiens; assay: Modulation of LO-mediated RvD2 level in human M2 macrophages derived from IL4-polarized human monocyte derived macrophages at 3 uM preincubated for 15 mins followed by Escherichia coli (O6:K2:H1) challenge for 90 mins by LC-MS/MS analysis; outline: as §1
Mus musculus = assay: Antiinflammatory activity in CD-1 mouse assessed as reduction in zymosan-induced LTC4 formation in peritoneal cavity at 10 mg/kg, ip preincubated for 30 mins followed by zymosan addition measured after 30 mins by ELISA; type: functional, organism-based
Outline: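 CD-1 male mice (6-8 weeks), n=6 per group, given 10 mg/kg i.p. in 2% DMSO/saline vehicle 30 min before i.p. zymosan (500 µL of 2 mg/mL suspension). Peritoneal cavity washed with 3 ml PBS 30 min after zymosan; LTC4 measured in exudate. One-way ANOVA with Bonferroni test.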

[3] = biological target: T1, Polyunsaturated fatty acid 5-lipoxygenase (Homo sapiens) (UniProt P09917); assay: Inhibition of recombinant human 5-LO binding to FLAP expressed in HEK293 cells at 10 uM after 1 hr by DAPI staining-based immunofluorescence microscopic analysis; type: cell-based
T1 sequence (whole entry): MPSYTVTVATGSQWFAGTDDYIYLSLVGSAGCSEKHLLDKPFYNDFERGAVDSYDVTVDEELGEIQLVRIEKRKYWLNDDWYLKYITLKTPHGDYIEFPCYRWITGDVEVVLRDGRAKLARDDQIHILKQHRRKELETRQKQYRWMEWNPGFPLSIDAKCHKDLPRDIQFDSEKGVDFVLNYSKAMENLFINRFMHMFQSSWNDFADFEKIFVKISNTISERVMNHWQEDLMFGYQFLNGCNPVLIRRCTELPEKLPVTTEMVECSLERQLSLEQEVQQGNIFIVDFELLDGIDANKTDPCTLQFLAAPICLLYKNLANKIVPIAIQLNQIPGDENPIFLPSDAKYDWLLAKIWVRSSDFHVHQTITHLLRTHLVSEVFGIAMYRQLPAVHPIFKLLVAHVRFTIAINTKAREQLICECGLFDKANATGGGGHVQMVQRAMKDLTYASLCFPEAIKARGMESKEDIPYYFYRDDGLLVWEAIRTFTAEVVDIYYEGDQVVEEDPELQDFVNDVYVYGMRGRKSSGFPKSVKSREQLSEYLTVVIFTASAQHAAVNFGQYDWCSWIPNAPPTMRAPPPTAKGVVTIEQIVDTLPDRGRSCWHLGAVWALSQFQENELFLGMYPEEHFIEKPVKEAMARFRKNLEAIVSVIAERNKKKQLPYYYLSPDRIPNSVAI
Outline: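 HEK293 cells stably expressing 5-LO/FLAP, treated with 10 µM compound for 10 min and then 2.5 µM A23187 for 20 min at 37 °C, fixed, and probed with anti-5-LO/anti-FLAP primaries. This was followed by oligonucleotide-linked secondaries (1 h, 37 °C), ligation, rolling-circle amplification and DAPI nuclear stain. Proximity ligation signals counted microscopically in 100 cells from three experiments.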

[4] = biological target: T2, Polyunsaturated fatty acid lipoxygenase ALOX15 (Homo sapiens) (UniProt P16050); assay: Modulation of 15-LO-mediated 15-HETE level in human M2 macrophages derived from IL4-polarized human monocyte derived macrophages at 3 uM preincubated for 15 mins followed by Escherichia coli (O6:K2:H1) challenge for 90 mins by LC-MS/MS analysis; outline: as §1
T2 sequence (whole entry): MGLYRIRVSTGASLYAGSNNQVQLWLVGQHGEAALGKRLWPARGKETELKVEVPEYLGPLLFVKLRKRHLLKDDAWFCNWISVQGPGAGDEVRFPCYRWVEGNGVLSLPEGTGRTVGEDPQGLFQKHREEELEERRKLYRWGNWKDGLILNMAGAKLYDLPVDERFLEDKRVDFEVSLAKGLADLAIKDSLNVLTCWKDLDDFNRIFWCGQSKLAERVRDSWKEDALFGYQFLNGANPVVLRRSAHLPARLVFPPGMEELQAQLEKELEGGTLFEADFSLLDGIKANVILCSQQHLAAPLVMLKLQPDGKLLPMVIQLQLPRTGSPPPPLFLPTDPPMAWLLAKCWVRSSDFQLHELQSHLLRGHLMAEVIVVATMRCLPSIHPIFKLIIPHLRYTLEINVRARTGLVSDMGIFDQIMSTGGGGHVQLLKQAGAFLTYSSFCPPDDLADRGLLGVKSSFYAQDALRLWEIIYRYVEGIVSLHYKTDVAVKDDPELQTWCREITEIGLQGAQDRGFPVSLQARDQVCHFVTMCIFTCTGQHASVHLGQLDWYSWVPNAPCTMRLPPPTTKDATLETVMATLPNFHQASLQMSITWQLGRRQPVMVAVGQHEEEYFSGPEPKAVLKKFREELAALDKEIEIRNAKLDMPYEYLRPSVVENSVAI

Neutrophil = assay: Cytotoxicity against human neutrophils at 10 uM; type: cell-based
[5] = biological target: T1, Polyunsaturated fatty acid 5-lipoxygenase (Homo sapiens); assay: Inhibition of 5-LO in human M1 macrophages derived from LPS/IFNgamma-polarized human monocyte derived macrophages assessed as effect on t-LTB4 level at 3 uM preincubated for 15 mins followed by Escherichia coli (O6:K2:H1) challenge for 90 mins by LC-MS/MS analysis; design: scale not given: the % may be the effect or the level left
Outline: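 Monocytes differentiated 6 days with GM-CSF (20 ng/ml) in RPMI/10% FCS, then polarized 48 h with LPS 100 ng/ml plus IFN-γ 20 ng/ml (M1). Cells (2 × 10^6) in PBS with 1 mM CaCl2 pre-incubated 15 min at 37 °C with 3 µM compound or 0.1% DMSO, then E. coli O6:K2:H1 (1:50) for 90 min. Methanol with deuterated standards added; SPE; UPLC-MS/MS; expressed as % of vehicle.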

Macrophage cell line = assay: Modulation of 18-HEPE level in human M2 macrophages derived from IL4-polarized human monocyte derived macrophages at 3 uM preincubated for 15 mins followed by Escherichia coli (O6:K2:H1) challenge for 90 mins by LC-MS/MS analysis; type: functional; outline: as §1

## O=C(O)c1ccc(N(Cc2cccc(OCc3ccccc3)c2)S(=O)(=O)c2ccc(-c3ccccc3)cc2)cc1
Homo sapiens [1]
  Activity: 110%
Homo sapiens [2]
  Activity: 128%
Mus musculus
  Activity: Active
[3]
  inhibition: Active
[4]
  Activity: 135%
Neutrophil
  Activity: Non-Toxic
[5]
  Activity: 17%
Macrophage cell line
  Activity: 86%
